For 14 compounds, IC50, inhibition and Ratio IC50 results are on record in ChEMBL document CHEMBL2311362, “Fragment-based discovery of novel and selective mPGES-1 inhibitors Part 1: identification of sulfonamido-1,2,3-triazole-4,5-dicarboxylic acid” (Bioorg Med Chem Lett, 2013).

The source made the active and inactive calls. No cut-off for these calls is given here.

The nature of assay [1]: Inhibition of rat mPGES1 expressed in CHOK21 cells using [3H]PGH2 as substrate by radio-HPLC analysis. The class given is cell-based.
The next assay deals with T1, Prostaglandin E synthase (Homo sapiens, UniProt O14684).
T1 sequence (O14684 whole entry): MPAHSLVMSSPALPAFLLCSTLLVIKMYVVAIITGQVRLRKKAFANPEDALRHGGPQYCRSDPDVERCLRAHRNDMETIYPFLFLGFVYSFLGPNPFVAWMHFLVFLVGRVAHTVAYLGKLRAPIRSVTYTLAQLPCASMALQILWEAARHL
Put plainly: Inhibition of mPGES1 (unknown origin) using PGH2 as substrate incubated for 30 mins prior to substrate addition by PGH2-coupled spectrophotometric analysis. Summed up: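 Two-enzyme coupled assay. 110 nM mPGES-1 and 220 nM 15-PGDH in 200 µL buffer (50 mM Tris-HCl pH 7.5, 50 µM PMA, 2 mM reduced glutathione, 1 mM NAD+, 0.1 mM DTT), compound added in 1 µL DMSO, preincubated 30 min. Started with cold PGH2 (14 µM final). NADH read by fluorescence, excitation 340 nm, emission 468 nm. IC50 from varying concentrations.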

The target in assay [2] is T2, Prostaglandin E synthase (Homo sapiens) (UniProt O14684).
T2 sequence (whole entry): T1 sequence (O14684 whole entry)
Put plainly: Inhibition of human recombinant mPGES1 using PGH2 as substrate at 10 uM incubated for 5 mins prior to substrate addition measured after 5 mins by HPLC analysis in presence of triton-X-100. In short, it runs like this:
(§1)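 mPGES-1 inhibition measured at 10 µM test compound, run with and without 0.1% Triton X-100, following a previously published protocol. Reported as % inhibition.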

Assay [3] has as its target T2, Prostaglandin E synthase (Homo sapiens). The experiment in a line: Inhibition of human recombinant mPGES1 using PGH2 as substrate at 10 uM incubated for 5 mins prior to substrate addition measured after 5 mins by HPLC analysis. Summed up:
as §1

The target of assay [4] is T3, Prostaglandin G/H synthase 2 (Homo sapiens) (UniProt P35354).
T3 sequence (whole entry): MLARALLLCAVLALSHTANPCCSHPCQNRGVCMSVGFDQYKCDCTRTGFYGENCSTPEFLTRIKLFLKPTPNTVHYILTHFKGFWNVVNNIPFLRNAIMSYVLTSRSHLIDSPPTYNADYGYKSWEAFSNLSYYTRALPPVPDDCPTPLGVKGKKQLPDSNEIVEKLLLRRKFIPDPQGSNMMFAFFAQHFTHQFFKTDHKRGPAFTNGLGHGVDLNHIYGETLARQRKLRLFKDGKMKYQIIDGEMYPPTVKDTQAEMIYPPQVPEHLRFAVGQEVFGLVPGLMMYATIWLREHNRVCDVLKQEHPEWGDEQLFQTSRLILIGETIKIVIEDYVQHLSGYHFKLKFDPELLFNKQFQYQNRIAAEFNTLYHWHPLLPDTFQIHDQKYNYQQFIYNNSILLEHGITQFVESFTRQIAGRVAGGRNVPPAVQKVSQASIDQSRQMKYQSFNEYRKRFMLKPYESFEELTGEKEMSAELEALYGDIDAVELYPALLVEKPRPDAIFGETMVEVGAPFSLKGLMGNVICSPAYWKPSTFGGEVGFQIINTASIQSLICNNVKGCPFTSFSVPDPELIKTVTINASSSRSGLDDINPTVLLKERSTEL
The experiment in a line: Inhibition of human recombinant COX2 using arachidonic acid as substrate at 1 mM incubated for 10 mins prior to substrate addition measured for 2 mins by enzyme immunoassay.

Assay [5] concerns the target T2, Prostaglandin E synthase (Homo sapiens). The experiment in a line: Ratio of MK886 IC50 to compound IC50 for mPGES1 (unknown origin).
Assay [6] can be described thus: Selectivity index, ratio of IC50 for ovine COX1 to IC50 for mPGES1 (unknown origin).
Assay [7] addresses T4, Prostaglandin G/H synthase 1 (Ovis aries) (UniProt P05979).
T4 sequence (whole entry): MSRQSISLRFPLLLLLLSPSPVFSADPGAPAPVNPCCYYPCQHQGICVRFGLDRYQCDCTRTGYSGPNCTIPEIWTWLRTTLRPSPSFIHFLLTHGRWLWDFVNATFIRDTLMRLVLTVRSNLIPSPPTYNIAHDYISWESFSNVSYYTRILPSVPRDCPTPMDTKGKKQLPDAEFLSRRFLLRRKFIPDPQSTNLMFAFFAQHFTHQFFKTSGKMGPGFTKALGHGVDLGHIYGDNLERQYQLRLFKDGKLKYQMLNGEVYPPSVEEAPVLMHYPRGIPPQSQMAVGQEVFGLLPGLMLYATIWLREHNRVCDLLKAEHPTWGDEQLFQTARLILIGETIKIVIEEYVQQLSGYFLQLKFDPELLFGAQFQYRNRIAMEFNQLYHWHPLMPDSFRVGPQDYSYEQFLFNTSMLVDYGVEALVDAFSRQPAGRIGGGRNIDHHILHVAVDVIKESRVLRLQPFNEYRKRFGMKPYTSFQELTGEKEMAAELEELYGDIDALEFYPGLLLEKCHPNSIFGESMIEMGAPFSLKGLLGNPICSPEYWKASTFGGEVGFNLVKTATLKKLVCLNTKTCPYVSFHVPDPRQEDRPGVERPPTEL
Put plainly: Inhibition of ovine COX1 using PGH2 as substrate at 1 mM incubated for 10 mins prior to substrate addition measured for 2 mins by enzyme immunoassay. The following applies: in the assay text read “arachidonic acid” for “PGH2”. Summed up:
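COX-1 (purified ovine) or COX-2 (purified human recombinant) preincubated with test compound 10 min at 37 °C, then tested at 1 mM. Prostanoid product quantified by enzyme immunoassay with a broadly specific antibody that binds all major prostaglandins (COX inhibitor screening kit).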

In assay [1], `CC(C)c1ccc2c(c1)c(SC(C)(C)C)c(CC(C)(C)C(=O)O)n2Cc1ccc(Cl)cc1` showed an IC50 of 3.2 µM.
On Prostaglandin E synthase, `Cc1ccc(S(=O)(=O)NCCCn2nnc(C(=O)O)c2C(=O)O)cc1` yielded an IC50 of 6.3 µM.
On the same count and under the same terms, in the case of `O=C(O)c1nnn(CCNS(=O)(=O)c2ccccc2)c1C(=O)O` it was 4.1 µM; in that of `CS(=O)(=O)NCCn1nnc(C(=O)O)c1C(=O)O`, 10.3 µM.
Same read-out and setting: the same measure for `O=C(O)c1nnn(CCNS(=O)(=O)c2cccc(C(F)(F)F)c2)c1C(=O)O`: 4.4 µM.
For `O=C(O)c1nnn(CCN(c2ccccc2)S(=O)(=O)c2ccccc2)c1C(=O)O`, the inhibition in assay [2] turned out to be 18.1%; in assay [3] it was 69.1%; in assay [7] it was 50%. Besides, the inhibition result in assay [4] is “inactive”. Further, the half-inhibitory concentration (IC50) against Prostaglandin E synthase is 1.1 µM. Further, the Ratio IC50 worked out at 3.5 in assay [5] and 1000 in assay [6].
In the case of `Cc1ccc(S(=O)(=O)NCn2nnc(C(=O)O)c2C(=O)O)cc1`, on Prostaglandin E synthase, the IC50 amounted to 6.9 µM.
Compound `COC(=O)c1nnn(CCNS(=O)(=O)c2ccccc2)c1C(=O)OC` showed an IC50 against Prostaglandin E synthase of 12.9 µM.
Still for that read-out and setting: the same measure for `NC(=O)c1nnn(CCNS(=O)(=O)c2ccccc2)c1C(N)=O`: 23.3 µM; for `O=C(O)c1nnn(CCNS(=O)(=O)c2ccccc2C(F)(F)F)c1C(=O)O`: 3.3 µM.
Same read-out and setting: the same measure for `CCS(=O)(=O)NCCn1nnc(C(=O)O)c1C(=O)O`: 9.7 µM; for `CN(CCn1nnc(C(=O)O)c1C(=O)O)S(=O)(=O)c1ccccc1`: 4 µM; for `CCCN(CCn1nnc(C(=O)O)c1C(=O)O)S(=O)(=O)c1ccc(C)cc1`: 3.8 µM.
On the same count and under the same terms, in the case of `Cc1ccc(S(=O)(=O)NCCn2nnc(C(=O)O)c2C(=O)O)cc1` it was 4.2 µM.
